bovine MsrA act = bovine MsrA enzyme activators, primary screen, biochemical, absorbance, HTS; Methionine sulfoxide reductase A (Bos taurus); purified bovine MsrA, absorbance read-out; activation, % at 10.6 µM; 360,000 tested, 0.3% active; AID 602163, 2012; in the data active = activation above about 7.5%;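 also: 0% = vehicle and 100% = reference activator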
AHR activator = AHR activators, primary screen, cell-based, luminescence, luciferase reporter, human | Aryl hydrocarbon receptor (Homo sapiens), P35869 | AHR-responsive luciferase reporter cells | activation, % at 5 µM | 320,000 tested, 2.5% active; in the data active = activation above about 47%;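 also: 0% = vehicle wells and 100% = reference agonist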
Target sequence (P35869 whole entry, looked up): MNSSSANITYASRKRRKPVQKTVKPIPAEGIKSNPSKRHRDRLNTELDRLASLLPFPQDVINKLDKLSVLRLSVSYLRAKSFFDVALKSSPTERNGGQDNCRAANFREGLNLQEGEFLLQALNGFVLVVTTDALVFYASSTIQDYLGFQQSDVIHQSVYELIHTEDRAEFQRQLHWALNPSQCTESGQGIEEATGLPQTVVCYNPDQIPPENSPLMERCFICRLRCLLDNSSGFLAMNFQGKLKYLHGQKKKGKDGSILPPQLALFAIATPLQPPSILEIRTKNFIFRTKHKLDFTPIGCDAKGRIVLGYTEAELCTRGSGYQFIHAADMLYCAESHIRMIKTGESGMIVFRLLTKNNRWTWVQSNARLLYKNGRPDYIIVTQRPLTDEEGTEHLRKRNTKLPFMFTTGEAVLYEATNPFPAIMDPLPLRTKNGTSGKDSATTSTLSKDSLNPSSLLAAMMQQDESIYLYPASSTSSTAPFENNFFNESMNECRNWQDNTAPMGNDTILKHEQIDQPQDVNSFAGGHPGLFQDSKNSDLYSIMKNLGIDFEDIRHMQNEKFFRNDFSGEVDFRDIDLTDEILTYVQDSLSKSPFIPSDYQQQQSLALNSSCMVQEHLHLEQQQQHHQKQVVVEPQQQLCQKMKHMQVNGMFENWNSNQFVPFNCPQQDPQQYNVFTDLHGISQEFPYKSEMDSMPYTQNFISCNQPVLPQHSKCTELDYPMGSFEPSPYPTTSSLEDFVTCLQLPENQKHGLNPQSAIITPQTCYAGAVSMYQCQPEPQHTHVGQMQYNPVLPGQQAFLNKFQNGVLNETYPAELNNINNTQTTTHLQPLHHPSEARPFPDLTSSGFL
Tb MetRS inh = T. brucei MetRS inhibitors, primary screen, biochemical, luminescence; inhibition, % at 11.9 µM; AID 624268, 2012; purified T. brucei MetRS, ATP depletion, Kinase-Glo luminescence; 360,000 tested, 0.4% active;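 active = inhibition above a per-plate cutoff of the control wells' mean inhibition plus 3 SD, cut at about 5.5% in these data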;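 also: 0% = DMSO wells median and 100% = median of wells with control inhibitor compound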
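Material: parasite MetRS enzyme / Replication: singlicate, one well per compound / Signal: luminescence of leftover ATP / Schedule: 2 h aminoacylation at 25 °C after 15 min preincubation / Medium: HEPES-MgCl2-KCl buffer plus DTT, spermine, BSA, pyrophosphatase / Doses: 11.9 µM single point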
HTR2A ag = mouse Htr2a agonists via beta-arrestin recruitment, primary screen, cell-based, luminescence | 5-hydroxytryptamine receptor 2A (Mus musculus), P35363 | CHO-K1 mHTR2A beta-arrestin complementation; percent of 30 µM serotonin response | activation, % at 7.6 µM | 360,000 tested, 0.66% active;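 active = activation above a run cutoff, the mean activation of all tested compounds plus 3 SD, cut at about 14% in these data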;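 also: 0% = plate median of compound wells and 100% = 30 µM serotonin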
MsrA inhibitor = bovine MsrA enzyme inhibitors, primary screen, biochemical, absorbance, HTS | Methionine sulfoxide reductase A (Bos taurus) | purified bovine MsrA, absorbance read-out | inhibition, % at 15.5 µM | 360,000 tested, 0.75% active | AID 651718, 2012; in the data active = inhibition above about 4.5%;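 also: 0% = vehicle wells with enzyme and 100% = reference inhibitor wells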
AI-2 QS modul = Vibrio harveyi AI-2 quorum sensing modulators, primary screen, JMH597 strain, luminescence/OD600 ratio | 300,000 tested, 0.4% active | AID 2094, 2009 | activity change, % at 7.5 µM | Vibrio harveyi JMH597 AI-2 luminescence/OD600 ratio, 9 h; stronger effect = lower value; strain lacks LuxN and CqsS sensors; 0 = neutral-control median; in the data active = activity change below about -75%, passing the limit was not always enough;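 also: luminescence divided by OD600 gain over 9 h not by final OD600 alone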
MOR ag counter = OPRM1 agonists via beta-arrestin recruitment, confirmation, counter-screen for mouse HTR2A agonist project, cell-based, luminescence, single concentration; 2,300 tested, 5.3% active; shares compounds with HTR2A ag; AID 624380, 2012; U2OS OPRM1 beta-arrestin PathHunter; DMSO 0%, DAMGO 9.3 µM 100%; activation, % at 9.3 µM;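 active = mean activation above the mean of DMSO-only wells plus 3 SD, cut at about 0.5% in these data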
m5-HT2A ag conf = mouse HTR2A agonists, beta-arrestin recruitment, confirmation, cell-based, luminescence, CHO-K1 PathHunter, triplicate | DMSO 0%, 30 µM serotonin 100% | activation, % at 7.6 µM | shares compounds with HTR2A ag | 2,300 tested, 19% active;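 active = mean activation across triplicates above the hit threshold derived in the original primary screen, cut at about 15% in these data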
Numbers without * were called inactive; · = no result given. A selection: hits, their analogues and other compounds. The true share with any hit is near 4.4%.

SMILES	bovine MsrA act	AHR activator	Tb MetRS inh	HTR2A ag	MsrA inhibitor	AI-2 QS modul	MOR ag counter	m5-HT2A ag conf
C=CCOC(=O)c1ccccc1C(=O)OCC1CO1 (centres undefined)	-3.5	·	0.2	22.7*	-0.9	·	-0.2	4.2
NC(=O)C12NC(Cc3ccccc31)c1ccccc12 (centres undefined)	·	·	·	·	0.5	·	·	·
COc1ccccc1NS(=O)(=O)c1cccc(C(=O)NNC(=O)c2ccc(Cl)nc2)c1	4.7	-0.4	0.1	-2.4	0.5	·	·	·
Cc1nc2ccccc2n1CC(=O)OCC(=O)NCc1ccccc1	-1.1	3.6	0.6	14.7*	-0.3	24.4	0.0	3.5
O=C(C[C@H]1C[C@@H]2c3cc(NC(=O)c4ccc5c(c4)OCO5)ccc3O[C@@H]2[C@H](CO)O1)NCc1cc(F)ccc1F	-0.2	·	-0.8	-8.8	-1.3	·	·	·
Cc1cc(OCC(=O)NNC(=O)c2cccs2)ccc1Br	-1.6	9.2	4.0	3.9	1.5	18.8	·	·
COc1ccc(NC(=O)Nc2nc(C(N)Cc3ccc(C(F)(F)F)cc3)cs2)cc1 (centres undefined)	-3.0	·	1.8	21.4*	-1.9	·	1.5*	9.0
CC(=O)NCC1(c2ccccc2)CCN(CC2COc3ccccc3O2)CC1 (centres undefined)	1.1	·	-0.9	20.0*	0.7	·	-0.5	44.3*
Cc1cccc(C)c1NC(=O)c1cn(-c2ccccc2)nc1-c1ccccc1	-1.6	5.4	-0.4	20.8*	1.3	12.9	-0.7	10.1
CCCCOCC1CN(CCCC)S(=O)(=O)c2c(Oc3ccc(SC)c(C)c3)cccc2O1 (centres undefined)	·	·	·	·	0.2	·	·	·
O=C(O)c1cccc(COc2ccccc2Cl)c1	-1.0	-13.2	0.2	0.0	-0.1	32.3	·	·
C#CCN(C[C@@H]1[C@@H](OC(=O)NCC2CCCCC2)[C@@H](OC(=O)NCC2CCCCC2)Cn2c(=O)ccc(=O)n21)S(=O)(=O)c1ccc(C)cc1	1.4	·	-0.4	27.3*	1.8	·	-0.3	35.0*
CCOC(=O)/C(C#N)=C/c1ccc(N2CCN(C)CC2)cc1	1.0	-0.5	-0.1	-2.7	2.8	9.2	·	·
O=S(=O)(c1ccccc1)N1CCCc2nc(-c3ccccc3)ccc21	·	·	·	·	0.1	·	·	·
O=C(N[C@H](Cc1ccccc1)C(=O)O)[C@H]1O[C@@H](n2ccc(=O)[nH]c2=O)[C@H](O)[C@@H]1O	·	·	·	·	1.7	·	·	·
COc1ccc(NC(=O)CCCNC(=O)c2ccc(Cl)cc2)cc1S(=O)(=O)N1CCOCC1	-4.4	·	-0.4	14.6*	-1.3	·	-0.6	-1.5
Cc1nc2ccc(NS(=O)(=O)c3ccc(F)cc3F)cc2s1	-4.8	0.7	-0.4	21.8*	-0.5	·	-0.4	-3.1
COC(=O)[C@]12C[C@H](CC(=O)N3CCCCC3)C(=O)N(Cc3ccccc3)C1=C[C@H](C1CCCC1)O[C@@H]2C	·	·	·	·	1.2	·	·	·
COc1ccc(C)cc1NC(=O)c1cnc2n(c1=O)CCS2	-10.2	23.6	-0.9	3.6	2.7	20.3	·	·
CN(CC(=O)Nc1ccc(Cl)cc1)CC(=O)N1CCc2ccccc21	0.4	·	-0.1	16.9*	0.2	·	0.0	2.5
O=C(C1CCN(CCCc2ccccc2)CC1)N1CCCCC1	-1.9	-0.9	-0.8	19.5*	-1.4	17.7	-0.7	45.4*
CCOc1ccccc1NC(=O)CSc1nnc(CNC(=O)c2ccccc2F)o1	-1.2	8.9	-0.3	16.6*	-1.0	16.1	-0.8	-4.1
C=CCn1c(Br)nc2c1c(=O)[nH]c(=O)n2C	-2.9	2.3	0.9	19.3*	-0.7	-0.5	-0.6	-3.9
CCn1c(N2CCN(S(=O)(=O)c3ccc(OC)cc3)CC2)nc2ccccc21	-8.2	-1.3	-1.3	16.9*	-0.3	-10.1	0.3	44.5*
NC(=S)N=Nc1c(O)n(CCCl)c2ccc(Cl)cc12	-3.5	1.6	-0.3	-0.5	1.9	-10.0	·	·
SMILES	bovine MsrA act	AHR activator	Tb MetRS inh	HTR2A ag	MsrA inhibitor	AI-2 QS modul	MOR ag counter	m5-HT2A ag conf
Cc1ccc(S(=O)(=O)CCOC(=O)CNC(=O)OCc2ccccc2)cc1	-1.8	·	0.0	-3.8	-0.3	·	·	·
Oc1cccc2ccc(N3CCOCC3)nc12	-1.5	-0.5	-0.1	7.5	-0.1	4.4	·	·
O=S(=O)(c1ccc2nnn(O)c2c1)N1CCCCC1	-1.3	-0.1	0.0	19.6*	0.9	11.8	-0.6	-5.1
CCSc1ccc([C@@H]2[C@H]3C(=O)N(C)C(=O)[C@H]3[C@]3(C(=O)OC)CCCCN23)cc1	-4.2	1.7	-0.4	16.8*	0.6	·	-0.4	-2.6
O=C(C1CCC(=O)N(C2CCCC2)C1)N1CCN(Cc2cccc(Cl)c2)CC1 (centres undefined)	-1.6	-1.4	-0.5	3.1	0.9	38.2	·	·
CN(C)c1ccc(C(C(=O)NCc2ccccc2)N(Cc2cccnc2)C(=O)c2snc(C(N)=O)c2N)cc1 (centres undefined)	-2.1	·	-0.9	18.6*	0.8	5.9	-0.6	-1.4
CCCCCn1cc(CCC(=O)Nc2ccc(Oc3cccnc3)cc2)c2ccccc21	·	·	·	·	0.9	·	·	·
CCOc1cc(-c2c(C)c(C)nc(N)c2C#N)ccc1O	-4.8	9.9	-0.9	15.1*	2.0	9.9	-0.5	24.3*
COc1ccccc1CNCC(=O)Nc1ccccc1-n1cccc1	-2.5	9.9	-0.6	16.0*	-0.3	13.1	-0.1	7.8
CCOC(=O)c1cccnc1SCC(=O)Nc1ccc(C)cc1	1.9	2.0	-0.1	16.2*	-0.6	26.2	-0.6	-4.2
C[C@H](CO)N1C[C@H](C)[C@H](CN(C)Cc2cncnc2)Oc2cc(Br)ccc2S1(=O)=O	-3.2	·	0.2	18.2*	-1.1	·	-0.5	-4.4

Source: PubChem BioAssay
